# Test results from ChEMBL document CHEMBL1240360, “TMC278, a next-generation nonnucleoside reverse transcriptase inhibitor (NNRTI), active against wild-type and NNRTI-resistant HIV-1” (Antimicrob Agents Chemother, 2010).
# Key:
# [1] = system: Human immunodeficiency virus 1; assay: Antiviral activity against Human immunodeficiency virus 1 group M subtype D assessed as days to viral replication breakthrough at 10 nM by cell based assay; type: functional
# [2] = system: Human immunodeficiency virus 1; assay: Antiviral activity against Human immunodeficiency virus 1 subtype E isolate 92TH006 infected in human PBMC cells by cell based assay; details: Human immunodeficiency virus 1, subtype E 92TH006, PBMC
# [3] = system: Human immunodeficiency virus 1; assay: Antiviral activity against Human immunodeficiency virus 1 group M subtype BG assessed as days to viral replication breakthrough at 10 nM by cell based assay; type: functional
# [4] = system: Human immunodeficiency virus 1; assay: Antiviral activity against Human immunodeficiency virus 1 group M subtype B assessed as days to viral replication breakthrough at 40 nM by cell based assay; type: functional
# [5] = system: Human immunodeficiency virus 1; assay: Antiviral activity against Human immunodeficiency virus 1 group M subtype H assessed as days to viral replication breakthrough at 10 nM by cell based assay; type: functional
# [6] = system: Human immunodeficiency virus 1; assay: Antiviral activity against Human immunodeficiency virus 1 group M subtype AE assessed as days to viral replication breakthrough at 10 nM by cell based assay; type: functional
# [7] = system: Human immunodeficiency virus 1; assay: Antiviral activity against Human immunodeficiency virus 1 subtype D infected in human MT4 cells assessed as reduction in virus induced cytopathicity; type: functional, organism-based
# How it was run: (§1)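 Recombinant viruses were made by recombining patient-derived HIV-1 RT-PR sequences into an RT-PR-deleted HXB2 proviral clone transfected into MT4 cells. Subtype was assigned from PR/RT sequence by Smith-Waterman alignment to HXB2. MT4 cells (1.5 × 10^5/ml) were infected at MOI 0.01 with serially diluted compound for 5 days at 37°C. Viability was read by MTT and EC50 derived.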
# [8] = system: Human immunodeficiency virus 1; assay: Antiviral activity against Human immunodeficiency virus 1 subtype C isolate 92BR025 infected in human PBMC cells by cell based assay; details: Human immunodeficiency virus 1, subtype C isolate 92BR025, PBMC
# MT4 = assay: Cytotoxicity against human MT4 cells by cell based assay
# How it was run: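 Cytotoxicity in MT4 cells from cell-based assays gave a 50% cytotoxic concentration, reported as a median with first- to third-quartile values over the stated number of experiments.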
# [9] = system: Human immunodeficiency virus 1; assay: Antiviral activity against Human immunodeficiency virus 1 group M subtype F1 assessed as days to viral replication breakthrough at 40 nM by cell based assay; type: functional
# [10] = system: Human immunodeficiency virus 1; assay: Antiviral activity against Human immunodeficiency virus 1 group M subtype C assessed as days to viral replication breakthrough at 40 nM by cell based assay; type: functional
# [11] = system: Human immunodeficiency virus 1; assay: Antiviral activity against Human immunodeficiency virus 1 subtype B isolate WEJO infected in human PBMC cells by cell based assay
# [12] = system: Human immunodeficiency virus 1; assay: Antiviral activity against Human immunodeficiency virus 1 group M subtype D assessed as days to viral replication breakthrough at 200 nM by cell based assay; type: functional
# [13] = system: Human immunodeficiency virus 1; assay: Antiviral activity against Human immunodeficiency virus 1 group M subtype A1 assessed as days to viral replication breakthrough at 40 nM by cell based assay; type: functional
# [14] = system: Human immunodeficiency virus 1; assay: Antiviral activity against Human immunodeficiency virus 1 group M subtype C assessed as days to viral replication breakthrough at 10 nM by cell based assay; type: functional
# [15] = system: Human immunodeficiency virus 1; assay: Antiviral activity against Human immunodeficiency virus 1 subtype G isolate G3 infected in human PBMC cells by cell based assay; details: Human immunodeficiency virus 1, subtype G isolate G3, PBMC
# [16] = system: Human immunodeficiency virus 1; assay: Antiviral activity against Human immunodeficiency virus 1 subtype F isolate 93BR029 infected in human PBMC cells by cell based assay; details: Human immunodeficiency virus 1, subtype F isolate 93BR029, PBMC
# [17] = system: Human immunodeficiency virus 1; assay: Antiviral activity against Human immunodeficiency virus 1 group M subtype AG assessed as days to viral replication breakthrough at 10 nM by cell based assay; type: functional
# [18] = system: Human immunodeficiency virus 1; assay: Antiviral activity against Human immunodeficiency virus 1 group M subtype AE assessed as days to viral replication breakthrough at 40 nM by cell based assay; type: functional
# [19] = system: Human immunodeficiency virus 1; assay: Antiviral activity against Human immunodeficiency virus 1 group M subtype BG assessed as days to viral replication breakthrough at 40 nM by cell based assay; type: functional
# [20] = system: Human immunodeficiency virus 1; assay: Antiviral activity against Human immunodeficiency virus 1 subtype BG infected in human MT4 cells assessed as reduction in virus induced cytopathicity; type: functional, organism-based; how it was run: as §1
# [21] = system: Human immunodeficiency virus 1; assay: Antiviral activity against Human immunodeficiency virus 1 subtype F isolate 93BR019 infected in human PBMC cells by cell based assay; details: Human immunodeficiency virus 1, subtype F isolate 93BR019, PBMC
# [22] = system: Human immunodeficiency virus 1; assay: Antiviral activity against Human immunodeficiency virus 1 subtype C isolate 93MW959 infected in human PBMC cells by cell based assay; details: Human immunodeficiency virus 1, subtype C isolate 93MW959, PBMC
# [23] = system: Human immunodeficiency virus 1; assay: Antiviral activity against Human immunodeficiency virus 1 group M subtype AE assessed as days to viral replication breakthrough at 200 nM by cell based assay; type: functional
# [24] = system: Human immunodeficiency virus 1; assay: Antiviral activity against Human immunodeficiency virus 1 group M subtype C assessed as days to viral replication breakthrough at 200 nM by cell based assay; type: functional
# [25] = system: Human immunodeficiency virus 1; assay: Antiviral activity against Human immunodeficiency virus 1 3B infected in human MT4 cells assessed as reduction in virus induced cytopathicity; type: functional, organism-based
# How it was run: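 MT4 cells (1.5 × 10^5/ml) infected with HIV-1 IIIB at MOI 0.01 and added to serially diluted compound. Cultures incubated 5 days at 37°C under 5% CO2. Cell viability, as protection from virus-induced killing, read by MTT tetrazolium colorimetry. EC50 reported as median with first to third quartiles over n experiments.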
# [26] = system: Human immunodeficiency virus 1; assay: Antiviral activity against Human immunodeficiency virus 1 group M subtype H assessed as days to viral replication breakthrough at 200 nM by cell based assay; type: functional
# [27] = system: Human immunodeficiency virus 1; assay: Antiviral activity against Human immunodeficiency virus 1 group M subtype AG assessed as days f for viral replication at 200 nM by cell based assay; type: functional
# [28] = system: Human immunodeficiency virus 1; assay: Antiviral activity against Human immunodeficiency virus 1 group M subtype G assessed as days to viral replication breakthrough at 10 nM by cell based assay; type: functional
# [29] = system: Human immunodeficiency virus 1; assay: Antiviral activity against Human immunodeficiency virus 1 group M subtype G assessed as days to viral replication breakthrough at 40 nM by cell based assay; type: functional
# [30] = system: Human immunodeficiency virus 1; assay: Antiviral activity against Human immunodeficiency virus 1 subtype AG infected in human MT4 cells assessed as reduction in virus induced cytopathicity; type: functional, organism-based; how it was run: as §1
# [31] = system: Human immunodeficiency virus 1; assay: Antiviral activity against Human immunodeficiency virus 1 subtype (H) infected in human MT4 cells assessed as reduction in virus induced cytopathicity; type: functional, organism-based; how it was run: as §1
# [32] = system: Human immunodeficiency virus 1; assay: Antiviral activity against Human immunodeficiency virus 1 group M subtype F1 assessed as days to viral replication breakthrough at 10 nM by cell based assay; type: functional
structure (smiles),measurement,setting,value
Cc1cc(/C=C/C#N)cc(C)c1Nc1ccnc(Nc2ccc(C#N)cc2)n1 [RILPIVIRINE],Activity,[1],20 days
same,EC50,[2],0.08 nM
same,Activity,[3],10 days
same,Activity,[4],> 31 days
same,Activity,[5],> 31 days
same,Activity,[6],> 31 days
same,EC50,[7],0.3 nM
same,EC50,[8],0.33 nM
same,Activity,MT4,5.91 µM
same,Activity,[9],> 31 days
same,Activity,[10],> 31 days
same,EC50,[11],0.08 nM
same,Activity,[12],> 31 days
same,Activity,[13],> 31 days
same,Activity,[14],> 31 days
same,EC50,[15],0.25 nM
same,EC50,[16],0.19 nM
same,Activity,[17],> 31 days
same,Activity,[18],> 31 days
same,Activity,[19],13 days
same,EC50,[20],0.22 nM
same,EC50,[21],0.95 nM
same,EC50,[22],0.11 nM
same,Activity,[23],> 31 days
same,Activity,[24],> 31 days
same,EC50,[25],0.73 nM
same,Activity,[26],> 31 days
same,Activity,[27],> 31 days
same,Activity,[28],> 31 days
same,Activity,[29],> 31 days
same,EC50,[30],0.13 nM
same,EC50,[31],0.24 nM
same,Activity,[32],> 31 days
